A selection: hits, their analogues and other compounds. The true share with any hit is near 3.1%.
SIRT5 block: SIRT5 desuccinylase inhibitors, primary screen, biochemical, fluorescence imaging, single point, set 5; NAD-dependent protein deacylase sirtuin-5, mitochondrial (Homo sapiens), Q9NXA8; Purified SirT5, succinyl-peptide AMC, trypsin-coupled fluorescence; inhibition, % at 15 µM; 330,000 compounds, 1.1% hits; AID 652115, 2013; in the data active = inhibition above about 15%
Target sequence (Q9NXA8 whole entry, looked up): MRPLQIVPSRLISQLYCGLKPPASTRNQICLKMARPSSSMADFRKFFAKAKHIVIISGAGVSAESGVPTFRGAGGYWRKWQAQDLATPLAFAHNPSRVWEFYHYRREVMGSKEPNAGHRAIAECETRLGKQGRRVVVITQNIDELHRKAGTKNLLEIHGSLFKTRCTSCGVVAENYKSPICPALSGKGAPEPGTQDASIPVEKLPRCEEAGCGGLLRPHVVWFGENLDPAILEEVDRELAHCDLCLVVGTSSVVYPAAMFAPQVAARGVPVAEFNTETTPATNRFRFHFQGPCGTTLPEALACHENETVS
ERAP1 inh: human ERAP1 aminopeptidase inhibitors, primary screen, biochemical, single point, plate reader; 340,000 compounds, 0.15% hits; Endoplasmic reticulum aminopeptidase 1 (Homo sapiens), Q9NZ08; inhibition, % at 10.7 µM; recombinant ERAP1, Leu-AMC fluorescence, 60 min; AID 652197, 2013;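 active = mean replicate inhibition of at least 30%, or all replicates individually reaching that 30% level; inactive = mean below 30% and not every replicate reaching it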;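 also: 0% = neutral control wells and 100% = L-leucinethiol positive control wells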
S100A4 inh HTS: inhibitors of S100A4-myosin IIA peptide binding, primary screen, biochemical, fluorescence polarization, TAMRA-MyoIIA peptide. Protein S100-A4 (Homo sapiens), P26447. inhibition, % at 10.7 µM. 360,000 compounds, 0.14% hits;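 active = mean inhibition of at least 70% across replicates, with every replicate also reaching that level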
Target sequence (P26447 whole entry, looked up): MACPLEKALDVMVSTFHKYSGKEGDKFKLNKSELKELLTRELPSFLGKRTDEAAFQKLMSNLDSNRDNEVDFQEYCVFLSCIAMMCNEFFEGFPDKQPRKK
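Compound dosing: one dose per compound; test system: human S100A4 monomer with TAMRA-labelled myosin IIA peptide; probe or stimulus: TAMRA-labelled myosin IIA heavy-chain peptide probe, 5 nM; medium: HEPES buffer with Ca2+, pH 7.2; schedule: 5 min incubation before reading; benchmarks: neutral control DMSO, positive control TFP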
F508del corr: F508del CFTR correction, initial screen, CFBE line, single point | activity (quench increase), % at 7.58 µM | 350,000 compounds, 0.36% hits | CFBE cells, YFP halide quenching; stimulated with forskolin plus potentiator P3; % fluorescence drop versus neutral controls;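 active = mean added fluorescence quench of at least 8% versus neutral control, with both replicates also reaching 8%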;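 also: cells transiently co-express mutant CFTR-F508del with the halide-sensitive YFP; corrector assay measuring rescue of mutant channel to the surface after 24 h compound exposure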
Ecoli rRNA inh: reduced GFP signal of wild-type E. coli, primary screen, bacterial rRNA inhibitor project, GFP/RFP fluorescence, OD600, single point | GFP signal change (wild-type ribosome), % (test concentration not listed) | 350,000 compounds, 1.6% hits | E. coli WT GFP vs humanized-ribosome RFP mutants, 24 h; stronger effect = lower value; DMSO median 0, no signal -100;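 active = significant combined selectivity score with lowered wild-type GFP, culture density cut under 30%, mutant RFP and density less affected; inactive = any of these conditions unmet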
* marks the source's active call; other numbers are inactive results; . = not tested or not shown; ! = not confirmed by another sample.

SMILES	SIRT5 block	ERAP1 inh	S100A4 inh HTS	F508del corr	Ecoli rRNA inh
C[C@@H]1CN([C@@H](C)CO)C(=O)c2cc(NC(=O)c3ccncc3)ccc2O[C@@H](C)CCCCO[C@@H]1CN(C)Cc1ccc(C(F)(F)F)cc1	16*	1	-9	-2	2
COC(=O)C1CCCCN1C(=O)c1cc(COc2cccc3cnccc23)on1 (stereo unspecified)	-14	-2	1	0	-31*
CC(C#N)Sc1nc2ccccc2c(=O)n1-c1ccccc1 (stereo unspecified)	-2	-1	-2	3	-22*
O=C(NCc1ccncc1)c1nc(-c2ccc(C(F)(F)F)cc2)no1	19*	11	5	-4	-11
COc1cccc(-c2ccc(C3[C@@H]4CN(S(=O)(=O)c5cccc(OC)c5)C[C@H]3N4)cc2)c1 (stereo partly specified)	9	-3	4	21*!	-6
C[C@H]1CN([C@@H](C)CO)C(=O)c2cccc(NC(=O)CCCCCC(=O)Nc3ccccc3N)c2O[C@@H]1CN(C)C	2	-1	8	-2	1
O=C(c1ccccc1)N1CC[C@@H]2[C@@H](CO)Nc3ccc(-c4ccccc4F)cc3[C@@H]21	1	2	19	0	-2
CC(=O)Nc1ccc(/C=C/c2ccc3cccc([N+](=O)[O-])c3n2)cc1	0	.	4	2	-16*
CC(C)CC(=NNC(=O)c1ccncc1)c1cc(Cl)ccc1O	-4	-7	2	16*	-60
O=C(Cc1ccncc1)NCC[C@H]1CC[C@@H](NC(=O)Nc2ccc(Cl)cc2)[C@H](CO)O1	-1	3	16	-1	3
CCOC(=O)CC1C(=O)NCCN1C(=O)c1ccc(C)cc1 (stereo unspecified)	-1	-2	-1	2	12
C[C@@H]1CN([C@H](C)CO)C(=O)c2cc(NC(=O)CCCCCC(=O)Nc3ccccc3N)ccc2O[C@H]1CN(C)S(=O)(=O)c1ccc(F)cc1	.	0	3	1	-1
CC(C)NC(=O)Nc1ccc2c(c1)C(=O)N([C@@H](C)CO)C[C@H](C)[C@H](CN(C)Cc1ccccc1)O2	-4	-3	9	0	4
COc1ccc(C2CC(c3ccc4ccccc4c3)=NN2C(=O)CN2CCC(C(N)=O)CC2)cc1 (stereo unspecified)	0	-3	-1	-1	-48*
CC#CCN1C=C(C(=O)OCC)C(C)N(Cc2ccc(Br)cc2)S1(=O)=O (stereo unspecified)	-2	3	5	0	-4
COc1ccccc1NS(=O)(=O)c1cc(N/C(=N/S(=O)(=O)c2ccccc2)c2ccc(F)cc2)ccc1Cl	-6	3	1	0	-10
COc1ccc(NC(=O)C2CCC2)cc1S(=O)(=O)Nc1cc(C)ccc1Br	.	-1	-10	-1	-8
Cc1ccc(S(=O)(=O)N(C)C[C@H]2Oc3cc(C#Cc4ccncc4)ccc3S(=O)(=O)N([C@@H](C)CO)C[C@H]2C)cc1	18*	0	-28	-3	.
CCOC(=O)N1CCC(NC(=O)Cn2nc(-c3ccccc3)ccc2=O)CC1	18*	7	-1	0	-2
C[C@@H]1CN([C@H](C)CO)C(=O)c2cc(NC(=O)Cc3ccccc3)ccc2O[C@H]1CN(C)S(C)(=O)=O	-2	6	2	0	0
CO[C@H]1CN(C)C(=O)c2ccc(NC(=O)Nc3cc(F)ccc3F)cc2OC[C@H](C)NC[C@@H]1C	0	2	2	-2	0
CC1(C)Cc2c(c(-c3ccco3)nc3sc4c(NCCCO)ncnc4c23)CO1	-4	4	-2	7	12
COc1ccccc1NC(=O)N[C@@H]1CC[C@@H](CCNC(=O)c2ccc3c(c2)OCO3)O[C@@H]1CO	1	-1	0	0	-1
COc1ccc2c3c(n(C)c2c1)[C@H](CO)N(C(=O)c1ccccc1)CC31CCN(C(=O)c2ccccc2)CC1	3	-4	73*	0	-4
